The species named for series [1] is Rattus norvegicus. It counts as functional, Striatum, Membrane.
Series [2] concerns Rattus norvegicus. Description: Biodistribution ratio measured as the ratio of compound present in brain to that of blood at 15 min after intravenous injection. It counts as ADME, organism-based. The note with it: 0.25 h. The gist of the method:
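Male Sprague-Dawley rats (225-300 g) given 0.2 mL saline containing [125I]-labeled ligand (2-5 μCi, ~2200 Ci/mmol) via femoral vein under ether anesthesia; sacrificed at set times by cardiac excision. Brain and blood weighed and gamma-counted against diluted injectate; ratio taken from % dose/gram values, 3 rats per time point.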

The subject of series [3] is Rattus norvegicus. Description: Regional brain distribution of compound in rats cerebellum after an intravenous injection was measured at 1 hr. It is filed as ADME, organism-based. To be noted: in vivo. In short, it runs like this:
(§1)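 After femoral-vein injection of [125I]-labeled ligand (2-5 μCi, ~2200 Ci/mmol, 0.2 mL saline, ether anesthesia) into male Sprague-Dawley rats (225-300 g), brains were dissected into cortex, striatum and cerebellum, weighed and gamma-counted. % dose/gram calculated against diluted initial dose; regional ratio = % dose/gram of region divided by that of cerebellum.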

Series [4] has as its system Rattus norvegicus. The series can be described thus: Biodistribution of compound in rats blood after an intravenous injection was measured at 15 min. It counts as ADME, organism-based. To be noted: in vivo, 0.25 h. The gist of the method: (§2)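 Male Sprague-Dawley rats (225-300 g), free access to food and water. Under ether anesthesia, given 0.2 mL saline containing 125I-labelled ligand (2-5 μCi, ~2200 Ci/mmol) into the femoral vein. Killed by cardiac excision at set times. Organs removed, weighed and gamma-counted. % dose/organ is taken against diluted injectate aliquots, with blood and muscle assumed to be 7% and 40% of body weight. Mean of 3 rats ± std dev.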

In series [5] the test system is Rattus norvegicus. Description: Biodistribution of compound in rats heart after an intravenous injection was measured at 1 hr. It counts as ADME, organism-based. To be noted: in vivo. The gist of the method:
as §2

Series [6] deals with Rattus norvegicus. The series can be described thus: Biodistribution of compound in rats thyroid after an intravenous injection was measured at 1 hr. It counts as ADME, organism-based, Thyroid gland. The note with it: in vivo. In short, it runs like this:
as §2

In series [7] the test system is Rattus norvegicus. The series can be described thus: Biodistribution of compound in rats brain after an intravenous injection was measured at 2 min. To be noted: in vivo. It counts as ADME, organism-based. In short, it runs like this:
(§3)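 Rats (male Sprague-Dawley, 225-300 g) given the 125I ligand (2-5 μCi, ~2200 Ci/mmol) in 0.2 mL saline via the femoral vein under ether anesthesia, then killed at set times. Whole brain removed, weighed and gamma-counted. % dose/organ is taken against diluted injectate aliquots. Mean of 3 rats ± std dev.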

Series [8] relates to Rattus norvegicus. The series can be described thus: Biodistribution of compound in rats skin after an intravenous injection was measured at 1 hr. To be noted: in vivo. It counts as ADME, organism-based, Zone of skin. The gist of the method: as §2
For series [9], the system named is Rattus norvegicus. Description: Biodistribution of compound in rats liver after an intravenous injection was measured at 1 hr. The note with it: in vivo. It is filed as ADME, organism-based. In short, it runs like this: as §2
In series [10] the test system is Rattus norvegicus. The series can be described thus: Biodistribution of compound in rats kidney after an intravenous injection was measured at 15 min. It is filed as ADME, organism-based. To be noted: in vivo, 0.25 h. In short, it runs like this:
as §2

The subject of series [11] is Rattus norvegicus. Description: Regional brain distribution of compound in rats striatum after an intravenous injection was measured at 1 hr. It counts as ADME, organism-based. To be noted: in vivo. In short, it runs like this:
as §1

In series [12] the test system is Rattus norvegicus. Description: Biodistribution of compound in rats skin after an intravenous injection was measured at 2 min. It is filed as ADME, organism-based, Zone of skin. The note with it: in vivo. The gist of the method:
as §2

Series [13] concerns Rattus norvegicus. Description: Biodistribution of compound in rats liver after an intravenous injection was measured at 15 min. It counts as ADME, organism-based. The note with it: in vivo, 0.25 h. The gist of the method: as §2
Series [14] concerns Rattus norvegicus. The series can be described thus: Regional brain distribution of compound in rats cerebellum after an intravenous injection was measured at 2 min. It is filed as ADME, organism-based. To be noted: in vivo. In short, it runs like this: as §1
Series [15] has as its system Rattus norvegicus. Description: Regional brain distribution of compound in rats cerebellum after an intravenous injection was measured at 15 min. It counts as ADME, organism-based. To be noted: in vivo, 0.25 h. In short, it runs like this: as §1
The test system of series [16] is Rattus norvegicus. Description: Biodistribution of compound in rats lung after an intravenous injection was measured at 2 min. It counts as ADME, organism-based. The note with it: in vivo. In short, it runs like this:
as §2

Series [17] deals with Rattus norvegicus. The series can be described thus: Biodistribution of compound in rats brain after an intravenous injection was measured at 1 hr. It is filed as ADME, organism-based. To be noted: in vivo. In short, it runs like this:
as §3

The subject of series [18] is Rattus norvegicus. The series can be described thus: Regional brain distribution of compound in rats striatum after an intravenous injection was measured at 2 min. The note with it: in vivo. It is filed as ADME, organism-based. The gist of the method: as §1
For series [19], the system named is Rattus norvegicus. The series can be described thus: Biodistribution of compound in rats spleen after an intravenous injection was measured at 1 hr. It counts as ADME, organism-based. To be noted: in vivo. In short, it runs like this: as §2
Series [20] concerns Rattus norvegicus. The series can be described thus: Biodistribution of compound in rats blood after an intravenous injection was measured at 1 hr. It is filed as ADME, organism-based. The note with it: in vivo. The gist of the method: as §2
Series [21] relates to Rattus norvegicus. Description: Biodistribution of compound in rats liver after an intravenous injection was measured at 2 min. It is filed as ADME, organism-based. To be noted: in vivo. In short, it runs like this: as §2
Series [22] relates to Rattus norvegicus. The series can be described thus: Biodistribution of compound in rats blood after an intravenous injection was measured at 2 min. It is filed as ADME, organism-based. To be noted: in vivo. The gist of the method: as §2

Values joined by “and” are separate entries in the source; they are usually repeats but may differ in a detail not shown here. Identical values can stand only once.

The compound `NCCc1c[nH]c2ccc(O)cc12` [SEROTONIN] showed a Ki in the series filed under Rattus norvegicus [1] of more than 5 µM.

In the series listed under Rattus norvegicus [1], `COc1cccc(OC)c1OCCNCC1COc2ccccc2O1` (centres undefined) returned an inhibition constant (Ki) of 0.634 µM.

As for `CN1CCc2cc(Cl)c(O)cc2[C@H](c2cccc(I)c2)C1`, the Biodistribution in the series with Rattus norvegicus [2] was 5.77%; in the series with Rattus norvegicus [3], 0.109; in the series with Rattus norvegicus [4], 1.588 and 0.975; in the series on Rattus norvegicus [5] it was 0.144; with Rattus norvegicus [6] it was 0.035; in the series with Rattus norvegicus [7], 1.59. The Biodistribution in the series on Rattus norvegicus [8] stood at 7.8; with Rattus norvegicus [9], 16.51; in the series with Rattus norvegicus [10] it was 4.36; in the series with Rattus norvegicus [11] it was 0.21; with Rattus norvegicus [12] it was 8.23; with Rattus norvegicus [13], 20.35. Also, the Biodistribution with Rattus norvegicus [14] is 0.73; in the series on Rattus norvegicus [15] it was 0.44; in the series with Rattus norvegicus [16] it was 9.02; in the series with Rattus norvegicus [17], 0.313; in the series on Rattus norvegicus [18] it was 0.398 and 0.555; with Rattus norvegicus [19] it was 0.025. Also, the figures for the Biodistribution in the series on Rattus norvegicus [20], in the series with Rattus norvegicus [21] and with Rattus norvegicus [22] were 0.975, 16.13 and 2.94, respectively.

In the case of `CN1CCc2cc(Cl)c(O)cc2C(c2cccc(I)c2)C1` (racemic), in the series filed under Rattus norvegicus [1], the affinity corresponds to a Ki of 0.00107 µM.

Usually Ki stands for the dissociation constant of the complex between target and ligand, obtained from inhibition or displacement. The low end stands for a stronger hold on the target, the high end for a looser hold on the target.

The values above are taken from ChEMBL document CHEMBL1125639, “Synthesis and resolution of (+-)-7-chloro-8-hydroxy-1-(3'-iodophenyl)-3-methyl-2,3,4,5-tetrahydro- 1H-3- benzazepine (TISCH): a high affinity and selective iodinated ligand for CNS D1 dopamine receptor” (J Med Chem, 1991).
